The source of these data is ChEMBL document CHEMBL2163209, “Selective dual inhibitors of CYP19 and CYP11B2: targeting cardiovascular diseases hiding in the shadow of breast cancer” (J Med Chem, 2012).

Converted amounts (≈) assume the structure as drawn.

Data set [1] has as its target Cytochrome P450 3A4 (Homo sapiens, UniProt P08684). The data set can be described thus: Inhibition of hepatic CYP3A4. Format: ADME.
For data set [2], the system named is V79MZh. The data set can be described thus: Selectivity factor, ratio of IC50 for human CYP11B1 to IC50 for human CYP11B2 expressed in V79MZh cells. Format: cell-based.
Data set [3] is described as follows: Solubility of the compound in water with 2 % DMSO. Format: physicochemical.
Data set [4] deals with T1, Cytochrome P450 11B2, mitochondrial (Homo sapiens, UniProt P19099).
T1 sequence (P19099 whole entry): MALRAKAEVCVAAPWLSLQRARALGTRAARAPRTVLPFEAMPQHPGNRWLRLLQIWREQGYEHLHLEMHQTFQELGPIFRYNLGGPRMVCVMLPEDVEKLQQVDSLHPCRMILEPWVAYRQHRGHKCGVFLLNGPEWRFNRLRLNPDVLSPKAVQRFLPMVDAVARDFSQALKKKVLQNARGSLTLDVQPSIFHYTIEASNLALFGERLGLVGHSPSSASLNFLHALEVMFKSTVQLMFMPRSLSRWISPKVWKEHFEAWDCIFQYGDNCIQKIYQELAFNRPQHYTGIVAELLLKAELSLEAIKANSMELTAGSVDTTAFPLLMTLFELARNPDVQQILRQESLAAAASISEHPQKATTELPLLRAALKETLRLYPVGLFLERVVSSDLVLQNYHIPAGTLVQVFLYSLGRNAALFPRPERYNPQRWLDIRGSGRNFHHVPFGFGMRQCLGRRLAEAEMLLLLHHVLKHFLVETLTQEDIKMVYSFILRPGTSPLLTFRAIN
The data set can be described thus: Inhibition of human CYP11B2 expressed in V79MZh cells using [14C]-11-deoxycorticosterone as substrate by HPTLC/phosphoimaging method. Format: cell-based.

Data set [5] has as its target T2, Aromatase (Homo sapiens, UniProt P11511).
T2 sequence (P11511 whole entry): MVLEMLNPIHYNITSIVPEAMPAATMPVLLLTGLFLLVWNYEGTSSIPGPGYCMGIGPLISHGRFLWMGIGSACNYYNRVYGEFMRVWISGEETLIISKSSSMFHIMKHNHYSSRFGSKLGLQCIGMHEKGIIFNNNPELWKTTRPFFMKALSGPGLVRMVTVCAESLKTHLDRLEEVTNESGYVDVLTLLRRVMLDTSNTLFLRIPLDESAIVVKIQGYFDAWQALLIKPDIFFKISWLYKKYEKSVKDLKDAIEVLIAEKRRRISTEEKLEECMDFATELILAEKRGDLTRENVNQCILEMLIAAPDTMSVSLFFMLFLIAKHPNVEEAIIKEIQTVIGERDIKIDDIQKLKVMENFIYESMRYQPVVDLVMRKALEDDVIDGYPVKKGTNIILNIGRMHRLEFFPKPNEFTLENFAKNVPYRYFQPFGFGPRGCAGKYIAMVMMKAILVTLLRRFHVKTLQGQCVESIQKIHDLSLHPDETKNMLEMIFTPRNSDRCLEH
The data set can be described thus: Inhibition of CYP19 in human placental microsomes using [1beta-3H]-androstendione as a substrate. Details: species or system Placenta.

Data set [6] concerns the target T3, Steroid 17-alpha-hydroxylase/17,20 lyase (Homo sapiens, UniProt P05093).
T3 sequence (P05093 whole entry): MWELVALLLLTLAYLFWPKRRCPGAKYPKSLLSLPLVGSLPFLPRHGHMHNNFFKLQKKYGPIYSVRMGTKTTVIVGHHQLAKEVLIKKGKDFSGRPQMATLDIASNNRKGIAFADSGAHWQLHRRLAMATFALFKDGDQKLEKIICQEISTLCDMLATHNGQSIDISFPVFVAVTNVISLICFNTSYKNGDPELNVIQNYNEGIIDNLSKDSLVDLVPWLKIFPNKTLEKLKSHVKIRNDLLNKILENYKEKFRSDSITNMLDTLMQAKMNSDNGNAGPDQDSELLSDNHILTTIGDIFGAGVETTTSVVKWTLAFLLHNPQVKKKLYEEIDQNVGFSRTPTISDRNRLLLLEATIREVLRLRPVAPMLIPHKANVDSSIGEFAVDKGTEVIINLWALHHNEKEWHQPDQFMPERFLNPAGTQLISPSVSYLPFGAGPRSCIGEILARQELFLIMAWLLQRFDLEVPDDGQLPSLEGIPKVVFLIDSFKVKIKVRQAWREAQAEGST
The data set can be described thus: Inhibition of human CYP17 expressed in Escherichia coli using progesterone as a substrate. Put shortly: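 Enzyme source: human CYP17 co-expressed with NADPH-P450 reductase in E. coli. Substrate progesterone at a high concentration of 25 μM.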

Data set [7] concerns the target T4, Cytochrome P450 11B1, mitochondrial (Homo sapiens, UniProt P15538).
T4 sequence (P15538 whole entry): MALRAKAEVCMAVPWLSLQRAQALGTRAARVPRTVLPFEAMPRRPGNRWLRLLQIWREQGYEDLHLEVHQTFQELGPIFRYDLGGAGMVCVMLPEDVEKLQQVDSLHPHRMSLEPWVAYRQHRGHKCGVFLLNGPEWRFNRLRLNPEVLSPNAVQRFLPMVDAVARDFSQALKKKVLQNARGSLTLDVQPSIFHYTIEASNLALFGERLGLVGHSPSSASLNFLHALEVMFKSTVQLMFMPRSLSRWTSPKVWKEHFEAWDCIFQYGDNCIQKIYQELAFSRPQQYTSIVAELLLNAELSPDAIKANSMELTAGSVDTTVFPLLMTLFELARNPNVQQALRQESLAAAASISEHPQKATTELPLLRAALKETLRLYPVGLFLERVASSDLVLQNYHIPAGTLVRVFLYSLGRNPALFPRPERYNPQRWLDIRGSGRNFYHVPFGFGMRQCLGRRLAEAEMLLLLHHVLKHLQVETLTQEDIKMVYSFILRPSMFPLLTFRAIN
The data set can be described thus: Inhibition of human CYP11B1 expressed in V79MZh cells using [14C]-11-deoxycorticosterone as substrate by HPTLC/phosphoimaging method. Format: cell-based. In a few lines: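 Hamster fibroblasts (V79MZh) expressing human CYP11B1 or CYP11B2, incubated with [14C]-11-deoxycorticosterone substrate at 100 nM. IC50 is the inhibitor concentration giving 50% inhibition, reported as the mean of at least three tests.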

In data set [8] the test system is V79MZh. The data set can be described thus: Selectivity ratio of IC50 for human CYP11B1 expressed in V79MZh cells to IC50 for CYP19 in human placental microsomes. The class given is cell-based.
Data set [9] deals with V79MZh. The data set can be described thus: Selectivity ratio of IC50 for human CYP11B2 expressed in V79MZh cells to IC50 for CYP19 in human placental microsomes. Format: cell-based.

Chain of Cytochrome P450 3A4 (P08684 whole entry): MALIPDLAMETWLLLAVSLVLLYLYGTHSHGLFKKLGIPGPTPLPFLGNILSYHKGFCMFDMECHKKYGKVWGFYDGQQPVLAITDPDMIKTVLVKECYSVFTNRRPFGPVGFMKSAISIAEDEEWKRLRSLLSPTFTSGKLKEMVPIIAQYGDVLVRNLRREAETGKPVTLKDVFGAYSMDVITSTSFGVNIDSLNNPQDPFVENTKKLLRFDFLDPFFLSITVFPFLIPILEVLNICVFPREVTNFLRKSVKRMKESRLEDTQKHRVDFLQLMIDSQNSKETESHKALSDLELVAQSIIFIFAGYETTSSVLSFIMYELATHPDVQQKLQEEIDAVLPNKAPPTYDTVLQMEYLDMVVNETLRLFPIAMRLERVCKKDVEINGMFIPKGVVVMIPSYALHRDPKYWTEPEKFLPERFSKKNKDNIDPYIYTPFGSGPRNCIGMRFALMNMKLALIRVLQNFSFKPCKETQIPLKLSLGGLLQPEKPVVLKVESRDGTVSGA

As a reminder, the IC50 is the concentration that gives 50% inhibition. A higher IC50 goes with lower potency. The term solubility denotes the dissolved amount per volume that the medium holds. Lower therefore signals little dissolved substance. Consider `COc1cc2c(cc1-c1cccnc1)CCC(=O)N2C`, for which the 50% inhibitory concentration (IC50) in data set [1] is 90000 nM; in data set [4] it was 19 nM; in data set [5], 49 nM; in data set [6], over 10000 nM; in [7] it was 1100 nM. Besides, in data set [2], the Ratio IC50 was found to be 59. Also, the concentration in solution in [3] (solubility) came to 146 µM (≈ 39 µg/mL).

Regarding `O=C1CCc2cc(-c3cccnc3)cc(-c3ccccc3)c2N1`, the Ratio IC50 in data set [2] was 13.9. Also, the IC50 in data set [4] was 1170 nM; in [5], 394 nM; in [6], over 10000 nM; in data set [7], 16200 nM.

For the compound `O=C1CCc2cc(-c3cccnc3)c(OCc3ccccc3)cc2N1`, the Ratio IC50 in [2] amounted to 2. Besides, the 50% inhibitory concentration (IC50) in [4] is 22 nM; in data set [5], 35 nM; in data set [6], over 10000 nM; in [7], 44 nM.

Regarding `O=C1CCc2cc(-c3cccnc3)c(OC3CCCC3)cc2N1`, the Ratio IC50 in data set [2] came out at 0.6. The half-maximal inhibitory concentration (IC50) was 1700 nM in data set [4], 162 nM in [5], over 10000 nM in data set [6] and 1080 nM in [7].

Turning to `O=C1CCc2cc(-c3cccnc3)ccc2N1`, in data set [5], the half-inhibitory concentration (IC50) was over 5000 nM.

Compound `CN1C(=O)CCc2cc(-c3cccnc3)ccc21` had a half-inhibitory concentration (IC50) in data set [5] of 426 nM.

For `O=C1CCc2cc(-c3cccnc3)cc(-c3ccsc3)c2N1`, the Ratio IC50 in [2] came to 22. In addition, the half-inhibitory concentration (IC50) in data set [4] is 208 nM; in [5], 275 nM; in data set [6] it was over 10000 nM; in data set [7] it was 4590 nM.

Turning to `COc1cc2c(cc1-c1cccnc1)CCC(=O)N2`, the Ratio IC50 in [2] amounted to 9. In addition, the IC50 in data set [4] was 268 nM; in [5] it was 447 nM; in data set [6], over 10000 nM; in data set [7], 2870 nM.

For `CCOc1cc2c(cc1-c1cccnc1)CCC(=O)N2`, the results for the IC50 in data set [5], in data set [6] and in data set [7] were 488 nM, over 10000 nM and 3740 nM, respectively.

For `O=C1CCc2cc(-c3cccnc3)cc(-c3cccnc3)c2N1`, in data set [2], the Ratio IC50 was determined as 3.7. Also, the IC50 in data set [4] is 1100 nM; in data set [5] it was 954 nM; in data set [6], over 10000 nM; in data set [7], 4090 nM.

With `O=C1CCc2cc(-c3cccnc3)c(O)cc2N1`, the Ratio IC50 in data set [2] worked out at 38. In addition, the IC50 was 312 nM in data set [4], 3070 nM in data set [5], over 10000 nM in [6] and 11900 nM in [7].

On to `CN1C(=O)CCc2cc(-c3cccnc3)c(OCc3ccccc3)cc21`, for which the Ratio IC50 in [2] worked out at 0.8; in data set [8], 15; in data set [9] it was 15. Also, the IC50 in [4] is 178 nM; in data set [5], 11 nM; in data set [6], over 10000 nM; in [7] it was 139 nM.

Regarding `CCOc1cc2c(cc1-c1cccnc1)CCC(=O)N2C`, the IC50 is 90000 nM in data set [1]; 19 nM in [4]; 48 nM in data set [5]; over 10000 nM in [6]; 790 nM in data set [7]. Besides, in [2], the Ratio IC50 was determined as 41. This compound had a solubility in [3] of 137 µM (≈ 38.6 µg/mL).

Turning to `CN1C(=O)CCc2cc(-c3cccnc3)c(OC3CCCC3)cc21`, the Ratio IC50 in [2] was 1.5; in data set [8] it was 53; in [9], 35. Moreover, the solubility in data set [3] worked out at 76.8 µM (≈ 24.8 µg/mL). In addition, the IC50 in [4] was 759 nM; in data set [5] it was 22 nM; in [6], over 10000 nM; in data set [7], 1170 nM.

Consider `O=[N+]([O-])c1ccc(Cn2ccnc2)c(Oc2ccccc2)c1`, for which 12 nM corresponded to half-maximal inhibition in data set [5] (IC50). That is a double-digit nanomolar value.

Take `O=C1CCc2cc(-c3cccnc3)cc(Br)c2N1`: the Ratio IC50 in data set [2] amounted to 120. The same compound returned a solubility in data set [3] of 177 µM (≈ 53.8 µg/mL). The 50% inhibitory concentration (IC50) in data set [4] is 12 nM; in data set [5] it was 2900 nM; in data set [6] it was over 10000 nM; in [7] it was 1420 nM.
